The nature of the assay: Cytotoxicity against human NCI60 cells by NCI protocol based assay. Format: functional. In short, it runs like this: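 NCI-60 human tumour cell line panel run per the NCI protocol, with ethanol used as solvent in place of DMSO. Single-dose screen at 10 μM first, then five-dose assay from 10 nM to 100 μM at log10 intervals. Percent growth was plotted against concentration for each cell line, and GI50, TGI and LC50 were calculated from the dose–response curves.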
Turning to `Cc1cc(O)c2c(c1)[C@@H]1OC(=O)CN1C1=C2C(=O)c2cccc(O[C@H]3C[C@@H](O)[C@@H](O)[C@H](C)O3)c2C1=O` [JADOMYCIN G], growth was halved (GI50) at 1.68 µM, the LC50 was 38.5 µM and total growth inhibition (TGI) required 9.6 µM.
Consider `CCCC1C(=O)OC2c3cc(C)cc(O)c3C3=C(C(=O)c4c(O[C@H]5C[C@@H](O)[C@@H](O)[C@H](C)O5)cccc4C3=O)N12` (stereo partly drawn), for which the GI50 amounted to 4.79 µM, the LC50 stood at 19 µM and total growth inhibition (TGI) required 10 µM.
Regarding `CC(=O)OC[C@@H]1O[C@@H](n2cc(COC[C@H]3C(=O)OC4c5cc(C)cc(O)c5C5=C(C(=O)c6c(O[C@H]7C[C@@H](O)[C@@H](O)[C@H](C)O7)cccc6C5=O)N43)nn2)[C@H](OC(C)=O)[C@H](OC(C)=O)[C@H]1OC(C)=O` (stereo partly drawn), the GI50 was 3.7 µM, the 50% lethal concentration (LC50) turned out to be 10.9 µM and total growth inhibition (TGI) required 6.6 µM.
`CC(=O)O[C@@H]1[C@@H](OC(C)=O)[C@H](C)O[C@@H](n2cc(COC[C@H]3C(=O)OC4c5cc(C)cc(O)c5C5=C(C(=O)c6c(O[C@H]7C[C@@H](O)[C@@H](O)[C@H](C)O7)cccc6C5=O)N43)nn2)[C@@H]1OC(C)=O` (stereo partly drawn) displayed a GI50 of 3.1 µM, an LC50 of 11.6 µM and a TGI of 6.8 µM.
As to `Cc1cc(O)c2c(c1)[C@@H]1OC(=O)[C@H](CC(C)C)N1C1=C2C(=O)c2cccc(O[C@H]3C[C@@H](O)[C@@H](O)[C@H](C)O3)c2C1=O` [JADOMYCIN L], halving of growth (GI50) required 1.82 µM, the LC50 is 9.3 µM and net growth stopped (TGI) at 4.1 µM.
In the case of `CC(=O)O[C@H]1O[C@@H](n2cc(COC[C@H]3C(=O)OC4c5cc(C)cc(O)c5C5=C(C(=O)c6c(O[C@H]7C[C@@H](O)[C@@H](O)[C@H](C)O7)cccc6C5=O)N43)nn2)[C@@H](OC(C)=O)[C@@H](OC(C)=O)[C@@H]1OC(C)=O` (stereo partly drawn), the GI50 is 3.5 µM, the LC50 turned out to be 11.8 µM and the TGI was found to be 7.2 µM.
The molecule `CCCCC1C(=O)OC2c3cc(C)cc(O)c3C3=C(C(=O)c4c(O[C@H]5C[C@@H](O)[C@@H](O)[C@H](C)O5)cccc4C3=O)N12` (stereo partly drawn) displayed a GI50 of 3.89 µM, an LC50 of 18 µM and a TGI of 8.7 µM.
In turn, `Cc1cc(O)c2c(c1)[C@@H]1OC(=O)[C@H]([C@H](C)O)N1C1=C2C(=O)c2cccc(O[C@H]3C[C@@H](O)[C@@H](O)[C@H](C)O3)c2C1=O` [JADOMYCIN T] returned a GI50 of 1.35 µM, a 50% lethal concentration (LC50) of 6.5 µM and a TGI of 3.02 µM.
The molecule `Cc1cc(O)c2c(c1)C1OC(=O)[C@H](COCc3cn(Cc4ccccc4)nn3)N1C1=C2C(=O)c2cccc(O[C@H]3C[C@@H](O)[C@@H](O)[C@H](C)O3)c2C1=O` (stereo partly drawn) showed a GI50 of 6.1 µM, an LC50 of 14.9 µM and a TGI of 11.9 µM.
`Cc1cc(O)c2c3c(ncc2c1)C(=O)c1c(O[C@H]2C[C@@H](O)[C@@H](O)[C@H](C)O2)cccc1C3=O` had a GI50 of 2.14 µM, a median lethal concentration (LC50) of 18.2 µM and a TGI of 5.75 µM.
Take `CC(=O)O[C@@H]1[C@@H](OC(C)=O)[C@H](C)O[C@H](n2cc(COC[C@H]3C(=O)OC4c5cc(C)cc(O)c5C5=C(C(=O)c6c(O[C@H]7C[C@@H](O)[C@@H](O)[C@H](C)O7)cccc6C5=O)N43)nn2)[C@@H]1OC(C)=O` (stereo partly drawn): the GI50 was determined as 3.1 µM, the median lethal concentration (LC50) stood at 9.8 µM and the TGI was 6.3 µM.

For orientation: GI50 means the concentration at which growth is held to half of that of the control. Higher therefore signals lower sensitivity of the cells. The term LC50 denotes the concentration that kills 50% of the test population. A high value points to a less lethal substance. As usually defined, the TGI is the concentration at which net growth stops.

These data come from ChEMBL document CHEMBL3593171, “Characterization of l-Digitoxosyl-phenanthroviridin from Streptomyces venezuelae ISP5230” (2015).
